High-throughput results from PubChem.
KCNK3 inh – human KCNK3 channel inhibitors, primary screen, CHO cells, FluxOR thallium flux, B-score; FluxOR fluorescence; stronger effect = lower value; AID 602410, 2012; B-score at 10 µM; 340,000 compounds, 0.84% hits; Potassium channel subfamily K member 3 (Homo sapiens), O14649;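 active = B-score under library mean minus 4 SD, starting fluorescence ratio at most library mean plus 5 SD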;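 also: more negative B-score means stronger inhibition of thallium flux through KCNK3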
KCNQ1 act – potentiators or activators of KCNQ1 channel, primary screen, cell-based, thallium flux, high-throughput; Potassium voltage-gated channel subfamily KQT member 1 (Homo sapiens), P51787; CHO-K1 KCNQ1, thallium flux FluxOR fluorescence; stronger effect = higher value; B-score at 10 µM; 310,000 compounds, 0.35% hits;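 active = fluorescence ratio B-score, a plate-corrected score, at least three library SD, with initial intensity B-score within 5 SD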
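assay system = KCNQ1-transfected CHO-K1 cells | medium = assay buffer with matched DMSO | probe or stimulus = depolarizing K+/Tl+ stimulus, K2SO4 and Tl2SO4 each 12.5 mM in 5x stock | dosing = single dose | incubation = dye 90 min, compound 20 min, room temperature | detection = kinetic FluxOR fluorescence, 10 s baseline plus 110 s post-stimulus | evaluation = ratio B score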
KCNK9 inh – KCNK9 potassium channel inhibitors, primary screen, HEK293 cells, thallium flux | FluxOR thallium flux fluorescence; stronger effect = lower value | AID 488922, 2010 | B-score at 10 µM | 310,000 compounds, 1.2% hits | Potassium channel subfamily K member 9 (Homo sapiens), Q9NPC2;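 active = ratio B-score over 3 SD below the library mean, with starting fluorescence within 5 SD of its mean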;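 also: negative B-score means less thallium flux so channel inhibition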
Kir21 inh – inhibitors of mouse Kir2.1 inward-rectifier potassium channel. Inward rectifier potassium channel 2 (Mus musculus), P35561. HEK293-Kir2.1, FluxOR thallium flux fluorescence; stronger effect = lower value. B-score at 10 µM. 310,000 compounds, 0.85% hits. AID 1672, 2009;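 active = fluorescence ratio B-score at or below minus 3 SD of library scores, with starting-brightness B-score within 2 SD, cut at about -4.2 in these data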;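 also: channel flux triggered by added potassium and thallium sulfate stimulus; B-score of peak minus minimum fluorescence over baseline after thallium stimulus; more negative B-score means stronger Kir2.1 block with less thallium influx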
hERG rescue – hERG rescue from dofetilide block, primary screen, cell-based, CHO-hERG, FluxOR thallium flux, dofetilide IC70; Voltage-gated inwardly rectifying potassium channel KCNH2 (Homo sapiens), Q12809; dofetilide IC70 present; activation (rescue from dofetilide block), less the hit threshold, % at 10 µM; 310,000 compounds, 0.51% hits;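 active = activation above the mean of controls blocked by dofetilide plus 5 SD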;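 also: thallium influx through hERG after potassium depolarization seen as dye fluorescence rise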
KCNQ1 block – inhibitors of human KCNQ1 channel, primary screen, cell-based, thallium flux, high-throughput; B-score at 10 µM; Potassium voltage-gated channel subfamily KQT member 1 (Homo sapiens), P51787; CHO-K1 KCNQ1, FluxOR thallium flux fluorescence; stronger effect = higher value; AID 2642, 2010; 310,000 compounds, 1.3% hits;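 active = compounds whose thallium flux B-score, printed positive for inhibition, exceeds three library SD while starting fluorescence stays within three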;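 also: channel opened by potassium depolarization with thallium stimulus after 20 min compound exposure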
KCNQ1 block val – KCNQ1 potassium channel inhibitors, confirmation, cell-based, Tl flux, duplicate. shares compounds with KCNQ1 block. KCNQ1 cell line, FluxOR thallium flux fluorescence. inhibition, % at 10 µM. 1,600 compounds, 93% hits. AID 588353, 2011;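 active = primary screen active, with duplicate mean exceeding buffer control mean plus 3 SD of buffer wells, cut at about 28% in these data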;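 also: 0% = buffer control ratio and 100% = XE991 inhibitor control ratio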
CHO KCNQ1 ctr – thallium flux effects in parental CHO cells, counter-screen for KCNQ1 inhibitor project, cell-based, Tl flux. shares compounds with KCNQ1 block. parental CHO-K1, FluxOR thallium flux fluorescence ratio; stronger effect = lower value; zero means no signal rise above baseline. 1,600 compounds, 21% hits. fluorescence ratio (Tl flux) at 10 µM;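 active = mean of duplicate thallium-flux fluorescence ratios in parental host cells more than 5 SD below the buffer control mean, cut at about 0.38 in these data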;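 also: ratio is peak minus minimum fluorescence divided by baseline fluorescence; actives read low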
KCNQ1 ephys val – KCNQ1 channel inhibitors, confirmation, orthogonal assay, cell-based, automated electrophysiology. calls only at 10 µM. KCNQ1-CHO cells, automated patch clamp current. 490 compounds, 20% hits. shares compounds with KCNQ1 block. AID 624120, 2012;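 active = KCNQ1 current drop exceeding 3 SD of negative control wells, seen in both duplicate runs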;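 also: steady state current during a 2 s step from -80 to +40 mV; negative values mean current inhibition and positive values mean potentiation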
KCNQ2 spec – KCNQ2 channel inhibition, selectivity assay for KCNQ1 inhibitor project, cell-based; KCNQ2 cells, FluxOR thallium flux fluorescence; 1,600 compounds, 71% hits; AID 651746, 2012; shares compounds with KCNQ1 block; inhibition, % at 10 µM;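 active = mean percent inhibition of the KCNQ2 thallium signal more than 5 SD above the buffer-only control wells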;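 also: KCNQ2 expressed in CHO cells; 0% = buffer control wells and 100% = XE-991 inhibitor control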
Target sequence (O88943 whole entry, looked up): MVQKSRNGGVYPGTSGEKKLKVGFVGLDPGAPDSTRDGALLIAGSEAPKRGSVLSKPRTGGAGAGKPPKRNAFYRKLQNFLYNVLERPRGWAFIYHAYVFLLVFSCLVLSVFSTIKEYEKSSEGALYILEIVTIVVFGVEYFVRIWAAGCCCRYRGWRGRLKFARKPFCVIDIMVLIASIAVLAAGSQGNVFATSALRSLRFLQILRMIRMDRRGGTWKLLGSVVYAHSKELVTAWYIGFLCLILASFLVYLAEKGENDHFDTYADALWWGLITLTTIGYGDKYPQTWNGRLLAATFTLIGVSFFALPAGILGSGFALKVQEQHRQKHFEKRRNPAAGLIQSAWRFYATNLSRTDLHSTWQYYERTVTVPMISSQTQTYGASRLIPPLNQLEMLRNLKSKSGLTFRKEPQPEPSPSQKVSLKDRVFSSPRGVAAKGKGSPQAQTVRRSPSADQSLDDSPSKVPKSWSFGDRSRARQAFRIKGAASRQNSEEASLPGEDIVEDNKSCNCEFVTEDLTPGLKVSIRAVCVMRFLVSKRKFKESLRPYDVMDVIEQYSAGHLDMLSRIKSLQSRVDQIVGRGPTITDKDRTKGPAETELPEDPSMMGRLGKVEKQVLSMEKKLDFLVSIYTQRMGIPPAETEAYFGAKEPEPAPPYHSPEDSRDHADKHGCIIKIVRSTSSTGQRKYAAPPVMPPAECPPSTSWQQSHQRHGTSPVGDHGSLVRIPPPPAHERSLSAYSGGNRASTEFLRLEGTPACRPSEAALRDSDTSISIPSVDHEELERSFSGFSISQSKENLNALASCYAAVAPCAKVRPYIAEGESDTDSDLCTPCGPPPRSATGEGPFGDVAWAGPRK
KCNQ1-KCNE1 inh – KCNQ1/KCNE1 channel inhibition, selectivity assay for KCNQ1 inhibitor project, CHO-K1 cells, thallium flux, FluxOR; shares compounds with KCNQ1 block; AID 652147, 2013; inhibition, % at 10 µM; 1,600 compounds, 77% hits; FluxOR thallium flux fluorescence;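 active = mean percent inhibition of duplicate wells above the buffer-only control mean plus 3 SD of those controls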;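 also: 0% = buffer only wells and 100% = XE-991 inhibitor control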
KCNK9 inh conf – KCNK9 potassium channel inhibitors, confirmation, HEK293 cells, thallium flux, duplicate; shares compounds with KCNK9 inh; FluxOR thallium flux fluorescence; inhibition, % at 10 µM; 4,900 compounds, 43% hits; AID 492992, 2010;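 active = thallium signal inhibited by more than 5 SD of the compound-free buffer control wells, on both duplicate plates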;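 also: 0% = assay buffer control wells without compound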
Kir2-1 spec – mouse Kir2.1 channel inhibition, confirmation, selectivity assay for KCNK9 modulator project, cell-based, HEK293, thallium flux. AID 492993, 2010. inhibition, % at 10 µM. Kir2.1 cells, FluxOR thallium flux fluorescence. 4,900 compounds, 4% hits. shares compounds with KCNK9 inh;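 active = thallium signal drop more than 5 SD beyond the mean of the no-compound control wells, seen in both duplicate plates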;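 also: signal is fluorescence rise after thallium addition divided by baseline fluorescence; plate controls were assay buffer only for no effect and full block by chlorpromazine control for full effect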
KCNK9 uninduced – thallium flux in non-induced HEK293 cells, confirmation, counter-screen for KCNK9 inhibitor project, cell-based, second counter screen, non-induced KCNK9-HEK293; shares compounds with KCNK9 inh; AID 492997, 2010; FluxOR thallium flux; 4,900 compounds, 40% hits; inhibition, % at 10 µM;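 active = thallium signal drop beyond 5 SD of the untreated control mean, on both duplicate plates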;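 also: plate controls were buffer only IC0 wells for no effect and SID17386958 at its maximal inhibitory level for full effect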
KCNK3 inh conf – retest of human KCNK3 channel inhibitors, confirmation, CHO cells, FluxOR thallium flux, triplicate; FluxOR fluorescence; 0% buffer, 100% carvedilol maximal block; AID 651638, 2012; shares compounds with KCNK3 inh; 2,400 compounds, 99% hits; ratio percent of control, % at 10 µM;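 active = ratio percent of control, averaged over triplicates, above buffer control mean plus 5 SD, cut at about 64% in these data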;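 also: ratio is the fluorescence rise from min to max over baseline after thallium stimulus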
KCNK3 noninduced – thallium flux inhibition in non-induced cells, primary screen, counter-screen for KCNK3 inhibitor project, cell-based, non-induced KCNK3 line, FluxOR thallium, triplicate. shares compounds with KCNK3 inh. non-induced KCNK3 parental cells; stronger effect = lower value. thallium flux ratio (lower = more inhibition) at 10 µM. 2,400 compounds, 40% hits. AID 651747, 2012;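 active = thallium flux ratio, averaged over three wells, more than 5 SD below the buffer control mean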;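 also: host cells are CHO cells without KCNK3 induction; ratio is peak minus trough fluorescence over baseline then normalized to buffer controls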
* hit, by the source's call; i = inactive; / = not tested or not shown; + = active, no number. Rows were chosen to be rich in hits. Some 3.7% of all compounds tested hit in one or more screens of this group.

SMILES | KCNK3 inh | KCNQ1 act | KCNK9 inh | Kir21 inh | hERG rescue | KCNQ1 block | KCNQ1 block val | CHO KCNQ1 ctr | KCNQ1 ephys val | KCNQ2 spec | KCNQ1-KCNE1 inh | KCNK9 inh conf | Kir2-1 spec | KCNK9 uninduced | KCNK3 inh conf | KCNK3 noninduced
Cc1ccc2c(CN(C)Cc3ccccc3)cc(=O)oc2c1C | -9.35* | i | i | -1.3 | -6.4 | i | / | / | / | / | / | i | i | i | 92.0* | i
COc1ccccc1N1CCN(C(=O)CSc2nc3ccccc3nc2N2CCCCC2)CC1 | i | i | i | -3.02 | -18.4 | 6* | 70.0* | 0.521 | / | i | 99.0%* | i | i | i | / | /
CCCOc1ccc(Br)cc1CSC(=N)N | i | i | i | -8.18* | -16.0 | 9* | 100.5* | 0.461 | + | 78.0%* | 45.5%* | / | / | / | / | /
CCOC(=O)Nc1nc(-c2ccccc2)c(C(=O)c2ccc(Cl)cc2)s1 | -8.74* | i | -14.6* | 0.41 | -11.6 | 7* | 97.5* | 0.362* | / | 94.0%* | 171.0%* | 39.5%* | i | 42.0%* | 124.7* | 0.159*
COC(=O)c1[nH]c2cc(C)ccc2c1NC(=O)CN1CCCc2ccccc21 | i | i | i | -1.4 | -12.3 | 8* | 71.5* | 0.439 | / | 93.3%* | 81.5%* | / | / | / | / | /
CCOC(=O)c1c(C)n(-c2ccc(OC)cc2)c2ccc(O)c(CN(C)C)c12 | i | i | i | -2.03 | -17.5 | i | / | / | / | / | / | / | / | / | / | /
Cc1ccc(C)c(N2CCN(CC3CCCCC3)CC2)c1 | i | i | i | 0.28 | -9.8 | i | / | / | / | / | / | i | i | i | / | /
Cc1cc(C(C)(C)C)cc(C)c1COC(=O)c1cccnc1 | i | i | i | 0.03 | -10.9 | i | / | / | / | / | / | / | / | / | / | /
CCC(C)COC(=O)C(C#N)c1nc2ccccc2nc1N1CCCCC1 (centres undefined) | i | i | -11.2* | 0.75 | -22.6 | 8* | 123.0* | 0.425 | i | 102.3%* | 116.0%* | 48.5%* | i | 45.0%* | 117.3* | 0.144*
O=C(Nc1ccc(Br)cc1)Nc1ccccc1Cl | -8.73* | i | -6.65* | 0 | -8.2 | 7* | 34.0* | 0.519 | / | i | i | / | / | / | 86.0* | i
CC(=O)c1c(C)[nH]c(C(=O)Nc2cccc(S(=O)(=O)N(C)c3ccccc3)c2)c1C | -10.9* | i | -8.61* | -0.65 | -17.3 | 16* | 128.0* | 0.354* | / | 143.0%* | 184.0%* | i | i | 35.5%* | 133.3* | 0.123*
COc1ccccc1OCCOc1ccc(/C=C2\C(=N)N3N=C(S(C)(=O)=O)SC3=NC2=O)cc1 | i | i | i | 0.49 | -25.8 | i | / | / | / | / | / | i | i | i | / | /
Cc1cc(NC(=O)Nc2cccc(Cl)c2)n(-c2ccccn2)n1 | -11.3* | i | -12.7* | 1.03 | -21.0 | 14* | 191.5* | 0.393 | i | 125.0%* | + | 54.0%* | i | 31.5%* | 126.3* | i
CCOc1nc(NC(=O)NS(=O)(=O)c2cccc(Cl)c2)nc(-c2ccccc2)n1 | i | i | i | 1.23 | -8.6 | i | / | / | / | / | / | / | / | / | / | /
Cc1cc(C(=O)Nc2ccc(Cl)cc2)c(C)n1-c1ccccc1 | i | i | i | -0.39 | -7.2 | 13* | 124.0* | 0.387 | i | 115.0%* | 98.0%* | i | i | i | / | /
COc1ccc(-c2ocnc2C(=O)NCc2nn(-c3ccccc3)nc2C)cc1 | i | i | i | 1.09 | -12.4 | i | / | / | / | / | / | i | i | i | / | /
Cc1cc(C)n(Cc2ccc(Cl)cc2Cl)c(=O)c1S(=O)(=O)c1ccccc1 | i | i | -11.9* | 0.02 | -15.2 | 8* | 81.0* | 0.459 | / | 80.7%* | 102.5%* | 56.5%* | i | 42.0%* | / | /
COC(CNC(=O)CCc1c(C)nc2c(-c3ccccc3)c(C)nn2c1C)OC | i | i | i | -0.55 | -5.8 | i | / | / | / | / | / | / | / | / | / | /
